Assay results from ChEMBL document CHEMBL5104225, “Synthesis and structure-activity relationship studies of N-terminal analogues of the lipopeptide antibiotics brevicidine and laterocidine” (RSC Med Chem, 2022).
In brackets after ≈: the same amount, converted by molar mass. Bridge positions count the residues as written; N and C are the ends. Square brackets hold non-standard residues; d marks the D form. Peptide text beside a SMILES is read from it. * marks the point of attachment. ξ: configuration not given here. Octanoyl(7-Me) = CC(C)CCCCCC(=O)*; Palmitoyl = CCCCCCCCCCCCCCCC(=O)*; Hexanoyl(4ξ-Me) = CCC(C)CCC(=O)*; dOrn = NCCC[C@@H](N)C(=O)O; Octanoyl = CCCCCCCC(=O)*; Orn = NCCC[C@H](N)C(=O)O

How the values were obtained:
Staphylococcus aureus = assay: Antibacterial activity against Staphylococcus aureus USA300 assessed as inhibition of bacterial growth incubated for 18 hrs by CLSI protocol based method; format: functional
How it was run: (§1)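 Single colonies from blood agar (16 h, 37 °C) grown in TSB at 37 °C, 220 rpm to OD600 ~0.5, then diluted in MHB to 2×10^5 CFU/mL. Mixed with serial MHB dilutions of DMSO stocks in polypropylene plates, sealed, and incubated 18 h at 37 °C, 600 rpm. MIC was taken as the lowest concentration with no visible growth; three technical replicates.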

Pseudomonas aeruginosa = assay: Antibacterial activity against Pseudomonas aeruginosa PAO1 assessed as inhibition of bacterial growth incubated for 18 hrs by CLSI protocol based method; format: functional; how it was run: as §1
Klebsiella pneumoniae = assay: Antibacterial activity against Klebsiella pneumoniae ATCC 13883 assessed as inhibition of bacterial growth incubated for 18 hrs by CLSI protocol based method; format: functional; how it was run: as §1
Escherichia coli [1] = assay: Antibacterial activity against Escherichia coli ATCC 25922 assessed as inhibition of bacterial growth incubated for 18 hrs by CLSI protocol based method; format: functional
How it was run: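 Broth microdilution MIC. Strain streaked from glycerol stock on sheep blood agar (16 h, 37 °C); a colony was grown in TSB at 37 °C, 220 rpm, to OD600 about 0.5. Cells were diluted in MHB to 2×10^5 CFU/mL and added 1:1 to serial dilutions in MHB in polypropylene plates.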

Escherichia coli [2] = assay: Antibacterial activity against colistin-resistant Escherichia coli ATCC 25922 carrying MCR-1 gene assessed as inhibition of bacterial growth incubated for 18 hrs by CLSI protocol based method; format: functional
How it was run: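 Broth microdilution MIC. MCR-1 strain grown from glycerol stock in TSB with kanamycin (16 h, 37 °C, 220 rpm), diluted 100-fold in the same medium and grown to OD600 about 0.5. Cells were diluted in MHB to 2×10^5 CFU/mL and added 1:1 to serial dilutions in MHB. Incubated 18 h, 37 °C, 600 rpm; visual lowest no-growth concentration; three technical replicates.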

Acinetobacter baumannii = assay: Antibacterial activity against Acinetobacter baumannii ATCC 17961 assessed as inhibition of bacterial growth incubated for 18 hrs by CLSI protocol based method; format: functional; how it was run: as §1
Erythrocyte = assay: Hemolytic activity in sheep red blood cell assessed as hemolysis at 64 ug/ml incubated for 1 hrs relative to control; format: toxicity, cell-based, Ovis aries; settings: at 64 µg/mL
How it was run: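 Defibrinated sheep erythrocytes were washed five times in PBS with 0.002% Tween20 and normalized so the positive control read 2.5–3.0 at 415 nm. Cells were mixed with peptide at 64 µg/mL and held 1 h at 37 °C, shaking 500 rpm, then centrifuged. Supernatant A415 was background-corrected against buffer and expressed as % of 0.1% Triton X-100. Run in triplicate.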

| Molecule | MIC (Staphylococcus aureus) | MIC (Pseudomonas aeruginosa) | MIC (Klebsiella pneumoniae) | MIC (Escherichia coli [1]) | MIC (Escherichia coli [2]) | MIC (Acinetobacter baumannii) | Activity (Erythrocyte) |
| --- | --- | --- | --- | --- | --- | --- | --- |
| CCCCCCCC(=O)N[C@H](CC(N)=O)C(=O)N[C@H](Cc1ccc(O)cc1)C(=O)N[C@H](Cc1c[nH]c2ccccc12)C(=O)N[C@H](CCCN)C(=O)N[C@@H](CCCN)C(=O)NCC(=O)N[C@H](CCCN)C(=O)N[C@@H](Cc1c[nH]c2ccccc12)C(=O)N[C@@H]1C(=O)N[C@@H]([C@@H](C)CC)C(=O)NCC(=O)N[C@@H](CO)C(=O)O[C@@H]1C (Octanoyl-[dN][dY][dW][dOrn][Orn]G[dOrn]WTIGS; ester 9-C) | > 32 µg/mL | 8 µg/mL (≈ 5.22 µM) | 16 µg/mL (≈ 10.4 µM) | 16 µg/mL (≈ 10.4 µM) | 16 µg/mL (≈ 10.4 µM) | 16 µg/mL (≈ 10.4 µM) |  |
| CCCCCCCC(=O)N[C@H](CO)C(=O)N[C@H](Cc1ccc(O)cc1)C(=O)N[C@H](Cc1c[nH]c2ccccc12)C(=O)N[C@H](CCCN)C(=O)N[C@@H](CCCN)C(=O)NCC(=O)N[C@H](CCCN)C(=O)N[C@@H](Cc1c[nH]c2ccccc12)C(=O)N[C@@H]1C(=O)N[C@@H]([C@@H](C)CC)C(=O)N[C@@H](CC(N)=O)C(=O)NCC(=O)NCC(=O)O[C@@H]1C (Octanoyl-[dS][dY][dW][dOrn][Orn]G[dOrn]WTINGG; ester 9-C) | > 32 µg/mL | 2 µg/mL (≈ 1.26 µM) | 2 µg/mL (≈ 1.26 µM) | 2 µg/mL (≈ 1.26 µM) | 2 µg/mL (≈ 1.26 µM) | 4 µg/mL (≈ 2.51 µM) |  |
| CCCCCCCCCCCCCCCC(=O)N[C@H](CO)C(=O)N[C@H](Cc1ccc(O)cc1)C(=O)N[C@H](Cc1c[nH]c2ccccc12)C(=O)N[C@H](CCCN)C(=O)N[C@@H](CCCN)C(=O)NCC(=O)N[C@H](CCCN)C(=O)N[C@@H](Cc1c[nH]c2ccccc12)C(=O)N[C@@H]1C(=O)N[C@@H]([C@@H](C)CC)C(=O)N[C@@H](CC(N)=O)C(=O)NCC(=O)NCC(=O)O[C@@H]1C (Palmitoyl-[dS][dY][dW][dOrn][Orn]G[dOrn]WTINGG; ester 9-C) | 32 µg/mL (≈ 18.8 µM) | 32 µg/mL (≈ 18.8 µM) | > 32 µg/mL | 32 µg/mL (≈ 18.8 µM) | 32 µg/mL (≈ 18.8 µM) | 4 µg/mL (≈ 2.35 µM) |  |
| CCC(C)CCC(=O)N[C@H](CC(N)=O)C(=O)N[C@H](Cc1ccc(O)cc1)C(=O)N[C@H](Cc1c[nH]c2ccccc12)C(=O)N[C@H](CCCN)C(=O)N[C@@H](CCCN)C(=O)NCC(=O)N[C@H](CCCN)C(=O)N[C@@H](Cc1c[nH]c2ccccc12)C(=O)N[C@@H]1C(=O)N[C@@H]([C@@H](C)CC)C(=O)NCC(=O)N[C@@H](CO)C(=O)O[C@@H]1C (some centres not stated) ({Hexanoyl(4ξ-Me)}-[dN][dY][dW][dOrn][Orn]G[dOrn]WTIGS; ester 9-C) | > 32 µg/mL | 8 µg/mL (≈ 5.26 µM) | 2 µg/mL (≈ 1.32 µM) | 4 µg/mL (≈ 2.63 µM) | 4 µg/mL (≈ 2.63 µM) | 4 µg/mL (≈ 2.63 µM) |  |
| CC[C@H](C)[C@@H]1NC(=O)[C@@H](NC(=O)[C@H](Cc2c[nH]c3ccccc23)NC(=O)[C@@H](CCCN)NC(=O)CNC(=O)[C@H](CCCN)NC(=O)[C@@H](CCCN)NC(=O)[C@@H](Cc2c[nH]c3ccccc23)NC(=O)[C@@H](Cc2ccc(O)cc2)NC(=O)[C@@H](CO)NC(=O)CCCCCC(C)C)[C@@H](C)OC(=O)CNC(=O)CNC(=O)[C@H](CC(N)=O)NC1=O ({Octanoyl(7-Me)}-[dS][dY][dW][dOrn][Orn]G[dOrn]WTINGG; ester 9-C) | > 32 µg/mL | 4 µg/mL (≈ 2.49 µM) | 2 µg/mL (≈ 1.25 µM) | 2 µg/mL (≈ 1.25 µM) | 2 µg/mL (≈ 1.25 µM) | 2 µg/mL (≈ 1.25 µM) |  |
| COLISTIN [listing 1 of 2 here] |  |  |  |  |  |  | < 0.1% |
| COLISTIN [listing 2 of 2 here] | > 32 µg/mL | 4 µg/mL | 0.5 µg/mL | 0.5 µg/mL | 8 µg/mL | < 0.25 µg/mL |  |
